Measured values collected from several papers.
Lines come from different studies, so protocols differ.
Target: Tyrosine-protein kinase Fes/Fps (FES, Homo sapiens, UniProt P07332)

O=C(NCCCN1CCOCC1)c1ccc(Nc2ncc(Cl)c(-c3ccc(Cl)s3)n2)cc1  remaining binding (binding; competition with immobilised ligand; 1 µM): 62%
CNC(=O)Nc1ccc2c(c1)[C@@]1(CC2)OC(=O)N(CC(=O)N(Cc2ccc(F)cc2)[C@@H](C)C(F)(F)F)C1=O  remaining binding (cell-free assay; competition with immobilised ligand; 1 µM): 85%
N[C@@H]1CCN(c2nccc(-c3cnn4ncccc34)n2)C1  remaining binding (binding; 1 µM): 100%
FC(F)(F)Oc1cccc(-c2cnc3ccc(-c4ccncc4)nn23)c1  remaining binding (cell-free assay; competition with immobilised ligand; 5 µM): 84%
Cc1c(NC(=O)c2cc(C(N)=O)nc3cc(F)ccc23)c(C(F)(F)F)nn1Cc1ccc(C(C)(C)C)cc1  remaining binding (cell-free assay; competition with immobilised ligand; 1 µM): 100%
C[C@@H]1CCN(c2nccc(-c3cnn4ncccc34)n2)C1  remaining binding (binding; 1 µM): 100%
O=C(NCC1CCOCC1)c1n[nH]cc1NC(=O)c1c(F)cccc1F  remaining binding (binding; competition with immobilised ligand; 1 µM): 100%
COc1ccnn2ncc(-c3ccnc(N(C)C)n3)c12  remaining binding (binding; 1 µM): 75%
c1cncc(-c2cccc(Nc3nccc(NC4CCCCC4)n3)c2)c1  remaining binding (binding; competition with immobilised ligand; 10 µM): 80%
O=C(c1ccc(Nc2nccc(-c3cc4ccccc4s3)n2)cc1)N1CCC(N2CCCC2)CC1  remaining binding (binding; competition with immobilised ligand; 1 µM): 93%
CN(C)C(=O)Cn1cc(-c2nc([C@@](C)(c3ccc(-c4cnc(N)nc4)cc3)C3CC3)no2)cn1  remaining binding (cell-free assay; competition with immobilised ligand; 1 µM): 100%
CN(CCCC(F)(F)F)c1nccc(-c2cnn3ncccc23)n1  remaining binding (binding; 1 µM): 95%
COc1ncc2cc3ccccc3nc2c1C#N  remaining binding (cell-free assay; competition with immobilised ligand; 5 µM): 100%
CN([C@@H]1CCc2c(CC(=O)O)c3ccccc3n2C1)S(=O)(=O)c1ccc(F)cc1  remaining binding (cell-free assay; competition with immobilised ligand; 1 µM): 79%
F[C@@H]1CCN(c2nccc(-c3cnn4ncccc34)n2)C1  remaining binding (binding; 1 µM): 77%
O=C(c1ccc(Nc2ncc(Cl)c(-c3cc4ccccc4s3)n2)cc1)N1CCC(N2CCCC2)CC1  remaining binding (binding; competition with immobilised ligand; 1 µM): 74%
CNC(=O)[C@@H]1CC[C@@H](n2c(-c3ccc4cnccc4c3)nc3ccc(C(=O)NCc4cccc(C(N)=O)c4)cc32)C1  remaining binding (binding; competition with immobilised ligand; 1 µM): 86%
Cc1cnn2ncc(-c3ccnc(N(C)C)n3)c2c1  remaining binding (binding; 1 µM): 93%
CC(C)(O)c1cncc(-c2nc3ccc(F)cc3n2C2CC2)c1  remaining binding (cell-free assay; competition with immobilised ligand; 1 µM): 100%
CN(C)c1ncc(F)c(-c2cnn3ncccc23)n1  remaining binding (binding; 1 µM): 87%
COCCOc1nc(-c2ccc(Cl)nc2)nc2c1CN(C(=O)c1ncn3ccccc13)CC2  remaining binding (cell-free assay; competition with immobilised ligand; 0.1 µM): 100%
CCN1CCN(Cc2ccc(C(=O)Nc3ccc(C)c(Oc4ccc5c(c4)CC(=O)N5)c3)cc2C(F)(F)F)CC1  remaining binding (binding; competition with immobilised ligand; 1 µM): 97%
